“Also recorded” adds a separate entry of the source. Counter-ions that a name gives are not always drawn.

One data set has as its system HepG2 cells. Briefly: HepG2 cytotoxicity counterscreen. Format: cell-based, human. The note with it: cellular ATP content, CellTiter-Glo, 48 hr. For orientation: A counterscreen serves to expose hits that act by an unwanted route or on another target.
The next data set has as its target T1, human PPTase (Homo sapiens, UniProt Q9NRN7).
T1 sequence (Q9NRN7 1-309): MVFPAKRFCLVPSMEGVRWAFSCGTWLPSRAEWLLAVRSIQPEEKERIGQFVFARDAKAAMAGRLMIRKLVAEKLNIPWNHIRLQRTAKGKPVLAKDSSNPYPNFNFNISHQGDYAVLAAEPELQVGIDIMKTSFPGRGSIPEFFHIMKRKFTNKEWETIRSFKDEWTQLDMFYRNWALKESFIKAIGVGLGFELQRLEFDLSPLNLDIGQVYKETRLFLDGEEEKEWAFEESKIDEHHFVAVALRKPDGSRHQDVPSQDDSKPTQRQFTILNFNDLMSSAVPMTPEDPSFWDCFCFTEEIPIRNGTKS
The data set is described as follows: Gel-based PPTase assay with the human enzyme. The note with it: concentrations up to 125 μM. Format: biochemical.

The subject of the next data set is B. subtilis. Briefly: MIC determination, broth dilution, B. subtilis. Format: cell-based, Bacillus subtilis. To be noted: broth dilution, resazurin. The method, boiled down: (§1)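 Bacterial MIC followed NCCLS M07 broth microdilution. Test compound in DMSO (1 μL) added to 50 μL cation-adjusted Mueller Hinton II broth, then ~1 × 10^3 cfu from overnight liquid culture. Incubated at 30–37 °C for 16–20 h. MIC taken as the first well without visible growth. For imaging, 0.7% w/v resazurin (10 μL) added, then 4 h at 37 °C.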
A general note: In broth dilution the organism is exposed to a series of concentrations in liquid medium.

The test system of a further data set is E. coli. Briefly: MIC determination, broth dilution, E. coli. To be noted: E. coli K12 and BW25113. It is filed as cell-based, Escherichia coli. In outline: as §1
Another data set concerns P. aeruginosa. Briefly: MIC determination, broth dilution, P. aeruginosa. The note with it: ATCC9028. It is filed as cell-based, Pseudomonas aeruginosa. In outline:
as §1

A further data set relates to Candida albicans. Briefly: MIC determination, broth dilution, fungi. Format: cell-based. The note with it: C. albicans ATCC90028 and ATCC96901. The method, boiled down: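 Fungal MIC followed NCCLS M27 broth microdilution against fluconazole-sensitive and fluconazole-resistant C. albicans strains. Inoculum was made by suspending 2-day-old colonies in RPMI 1640, ~1 × 10^3 cfu per well, with test compound in DMSO. Incubated at 30–37 °C for 48 h. MIC read visually as the first well without growth.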

The subject of another data set is B. subtilis 168. The data set is described as follows: Membrane damage assessment. Format: cell-based, Bacillus subtilis. To be noted: 15 min incubation, up to 10-fold MIC, Syto9/propidium iodide. The method, boiled down: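 B. subtilis membrane integrity assessed by fluorescence microscopy with Syto9, which stains all cells, and propidium iodide, which enters only compromised cells. […] Stained cells were counted.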

A further data set deals with E. coli JW0451 (ΔacrB). The data set is described as follows: Broth dilution with efflux-defective E. coli mutant. Format: cell-based, Escherichia coli. The method, boiled down:
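Broth microdilution: test compound in DMSO (1 μL) added to 50 μL cation-adjusted Mueller Hinton II broth, then ~1 × 10^3 cfu inoculum from overnight culture. Incubated at 30–37 °C for 16–20 h. MIC scored visually as the first well without growth. Efflux-defective ΔacrB strain JW0451 tested alongside wild-type BW25113.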

In another data set the test system is E. coli BW25113. The data set is described as follows: Checkerboard synergy experiment with PAβN. It is filed as cell-based, Escherichia coli. The note with it: top concentrations tested. The method, boiled down: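 Checkerboard broth dilution in E. coli BW25113 combining test compound with PAβN over concentration grids. Resazurin added (10 μL, 0.7% w/v) and incubated a further 4 h at 37 °C; purple wells scored as no metabolically active bacteria. At each test-compound concentration, the lowest PAβN concentration halting growth was recorded. FIC index was estimated as combined potency relative to the single components.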

The subject of data set [1] is S. aureus and B. subtilis. Briefly: Minimum bactericidal concentration determination. Format: cell-based.
Data set [2] can be described thus: Mouse liver microsome stability. It is filed as in vitro ADME. Background: Liver microsomes are a subcellular fraction often used to study metabolism.
In the next data set the target is CYP2D6 (Homo sapiens, UniProt P10635). Briefly: CYP2D6 inhibition. Format: in vitro ADME. To be noted: 2D6, 3 μM, substrate dextromethorphan.
Sequence of CYP2D6 (P10635 whole entry): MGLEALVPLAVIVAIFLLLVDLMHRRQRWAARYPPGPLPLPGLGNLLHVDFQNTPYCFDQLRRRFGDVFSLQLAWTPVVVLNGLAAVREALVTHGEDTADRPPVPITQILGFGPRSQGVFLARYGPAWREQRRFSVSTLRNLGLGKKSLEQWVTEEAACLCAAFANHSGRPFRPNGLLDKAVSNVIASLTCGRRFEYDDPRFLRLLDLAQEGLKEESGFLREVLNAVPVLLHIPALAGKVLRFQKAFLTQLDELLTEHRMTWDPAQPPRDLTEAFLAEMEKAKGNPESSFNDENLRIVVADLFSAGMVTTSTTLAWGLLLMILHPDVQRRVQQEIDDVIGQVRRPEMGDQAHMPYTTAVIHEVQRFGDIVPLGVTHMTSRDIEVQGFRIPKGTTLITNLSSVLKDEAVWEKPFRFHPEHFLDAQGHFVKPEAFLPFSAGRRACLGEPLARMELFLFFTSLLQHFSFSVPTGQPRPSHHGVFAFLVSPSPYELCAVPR
A short description of data set [3]: PAMPA passive permeability. It is filed as in vitro ADME.
Data set [4] is described as follows: Compound stability in aqueous media and buffers. It is filed as physicochemical. To be noted: pH range 2–9, PBS and HEPES.
Data set [5] can be described thus: In vivo PK in male CD1 mice. Details: species or system mouse.
The next data set relates to clinical strains of MRSA. The data set is described as follows: MIC against clinical strains of S. aureus. It is filed as cell-based, Staphylococcus aureus. The note with it: all strains tested.
In data set [6] the test system is S. aureus BK2395 (PFGE USA500). Briefly: Mouse model of S. aureus septicemia. Format: in vivo. To be noted: 55 30 mpk, vancomycin 50 mpk; 4, 24, 48 hours post infection.

What is called half-life is the time needed for the level to fall by half in the phase considered. Higher therefore signals slow decline. In the case of `COc1ccnc(NC(=S)N2CCN(c3ncc(C(F)(F)F)cc3Cl)CC2)c1` [Compound 55, 4-(3-Chloro-5-(trifluoromethyl)pyridin-2-yl)-N-(4-methoxypyridin-2-yl)piperazine-1-carbothioamide Trifluoroacetate], in the data set with HepG2 cells, the “cytotoxicity (HepG2), IC50” value was “inactive”. Moreover, the “inhibition of the human PPTase” value against human PPTase is recorded as “no inhibition; also recorded: null activity”. The “concentration inhibiting the growth of B. subtilis” value in the data set on B. subtilis amounted to 1.7 µg/mL. Moreover, the “growth inhibition of E. coli” value in the data set with E. coli is “No growth inhibition”. Besides, in the data set on P. aeruginosa, the “growth inhibition of P. aeruginosa” value is listed as “No growth inhibition”. For the same compound, in the data set on Candida albicans, the “growth inhibition of fungal organisms” value was “No growth inhibition”. Further, the “bacterial cell membrane integrity” value in the data set with B. subtilis 168 is given as “continued cellular viability”. In addition, the “lowest concentration to which the ΔacrB strain is susceptible” value in the data set on E. coli JW0451 (ΔacrB) (E. coli JW0451, lesion in acrB locus) was 12.5 µg/mL. The “lowest concentration inhibiting bacterial growth (Figure 4B)” value in the data set on E. coli JW0451 (ΔacrB) (legend: disruption of tolC) was 12 µM. Besides, in the data set on E. coli BW25113, the “antibacterial activity of the single compound against BW25113” value was “neither compound alone was found to possess antibacterial activity”. Also, the “type of antibacterial activity” value in data set [1] is “bactericidal activity”. In addition, the “microsomal stability without NADPH” value in data set [2] (absence of NADPH cofactor, 1 h) is given as “completely stable”. This compound also registered a half-life in data set [2] (mouse, liver microsomes, microsomal stability (T1/2, min), mouse liver microsomes, with NADPH) of 49.5 min. The “CYP inh (3 μM) (%)” value on CYP2D6 was 25 (2D6) %. Besides, the PAMPA in data set [3] is 1122 × 10^–6 cm/s. Besides, the “degradation in aqueous media, buffers and mouse plasma” value in data set [4] was “no signs of degradation”. Further, in [5] (iv 3 and ip 30 mg/kg, 24 h period), the adverse clinical observations result is given as “did not result in any adverse clinical observations”. Also, the “time for which exposure exceeds the in vitro antibacterial MIC value” in data set [5] (total drug concentration) is recorded as “over 8 h”. Besides, the “spread of potencies over the panel of clinical isolates” value in the data set with clinical strains of MRSA is at most 3 fold. For the same compound, the “survival in mouse sepsis model” value in [6] is “did not increase survival”.

Source of the values: paper PMC3983359 (Journal of Medicinal Chemistry, 2014).
